Shown are actives, neighbours in structure and some others; about 4.1% of the full set was active somewhere.
KCNQ1 inh = inhibitors of human KCNQ1 channel, primary screen, cell-based, thallium flux, high-throughput; AID 2642, 2010; CHO-K1 KCNQ1, FluxOR thallium flux fluorescence; stronger effect = higher value; 310,000 tested, 1.3% active; B-score at 10 µM;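 active = compounds whose thallium flux B-score, printed positive for inhibition, exceeds three library SD while starting fluorescence stays within three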;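 note: channel opened by potassium depolarization with thallium stimulus after 20 min compound exposure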
KCNK9 inh = KCNK9 potassium channel inhibitors, primary screen, HEK293 cells, thallium flux. Potassium channel subfamily K member 9 (Homo sapiens), Q9NPC2. FluxOR thallium flux fluorescence; stronger effect = lower value. B-score at 10 µM. 310,000 tested, 1.2% active;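 active = ratio B-score over 3 SD below the library mean, with starting fluorescence within 5 SD of its mean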;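 note: negative B-score means less thallium flux so channel inhibition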
KCNQ1 act = potentiators or activators of KCNQ1 channel, primary screen, cell-based, thallium flux, high-throughput. 310,000 tested, 0.35% active. B-score at 10 µM. CHO-K1 KCNQ1, thallium flux FluxOR fluorescence; stronger effect = higher value. Potassium voltage-gated channel subfamily KQT member 1 (Homo sapiens), P51787. AID 2648, 2010;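 active = fluorescence ratio B-score, a plate-corrected score, at least three library SD, with initial intensity B-score within 5 SD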
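System: CHO-K1 cells stably expressing KCNQ1 / Medium: assay buffer for compound exposure, DMSO matched across wells / Reagent: thallium- and potassium-containing depolarizing buffer / Compound: one concentration, matched DMSO / Incubation: 20 min compound pretreatment at room temperature / Measured by: kinetic FluxOR fluorescence, 10 s baseline plus 110 s post-stimulus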
Cl transport mod = KCC2 cotransporter modulators, thallium flux, primary screen, cell-based, HEK293 KCC2, FluoZin-2 fluorescence, MLSMR; KCC2 cells, thallium flux FluoZin-2 fluorescence; B-score of Tl+ flux slope (higher = more flux/activation; lower = inhibition) at 10 µM; 190,000 tested, 2.2% active; Solute carrier family 12 member 5 (Homo sapiens), Q9H2X9;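 active = thallium flux slope and its plate-corrected score both differing from the plate sample mean at a set confidence after two filtering rounds, in either direction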;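 note: slope of fluorescence scaled to starting intensity during 10 to 20 s after thallium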
hERG protect = hERG rescue from dofetilide block, primary screen, cell-based, CHO-hERG, FluxOR thallium flux, dofetilide IC70; AID 1511, 2009; activation (rescue from dofetilide block), less the hit threshold, % at 10 µM; Voltage-gated inwardly rectifying potassium channel KCNH2 (Homo sapiens), Q12809; 310,000 tested, 0.51% active; dofetilide IC70 present;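 active = activation above the mean of controls blocked by dofetilide plus 5 SD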;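 note: thallium influx through hERG after potassium depolarization seen as dye fluorescence rise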
KCNK3 inh = human KCNK3 channel inhibitors, primary screen, CHO cells, FluxOR thallium flux, B-score | FluxOR fluorescence; stronger effect = lower value | B-score at 10 µM | 340,000 tested, 0.84% active;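 active = B-score under library mean minus 4 SD, starting fluorescence ratio at most library mean plus 5 SD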;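 note: more negative B-score means stronger inhibition of thallium flux through KCNK3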
KCNK9 block conf = KCNK9 potassium channel inhibitors, confirmation, HEK293 cells, thallium flux, duplicate | shares compounds with KCNK9 inh | FluxOR thallium flux fluorescence | inhibition, % at 10 µM | 4,900 tested, 43% active | AID 492992, 2010;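 active = thallium signal inhibited by more than 5 SD of the compound-free buffer control wells, on both duplicate plates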;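 note: 0% = assay buffer control wells without compound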
Kir2-1 spec = mouse Kir2.1 channel inhibition, confirmation, selectivity assay for KCNK9 modulator project, cell-based, HEK293, thallium flux. 4,900 tested, 4% active. shares compounds with KCNK9 inh. inhibition, % at 10 µM. AID 492993, 2010. Kir2.1 cells, FluxOR thallium flux fluorescence;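 active = thallium signal drop more than 5 SD beyond the mean of the no-compound control wells, seen in both duplicate plates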;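 note: signal is fluorescence rise after thallium addition divided by baseline fluorescence; plate controls were assay buffer only for no effect and full block by chlorpromazine control for full effect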
Target sequence (P35561 whole entry, looked up): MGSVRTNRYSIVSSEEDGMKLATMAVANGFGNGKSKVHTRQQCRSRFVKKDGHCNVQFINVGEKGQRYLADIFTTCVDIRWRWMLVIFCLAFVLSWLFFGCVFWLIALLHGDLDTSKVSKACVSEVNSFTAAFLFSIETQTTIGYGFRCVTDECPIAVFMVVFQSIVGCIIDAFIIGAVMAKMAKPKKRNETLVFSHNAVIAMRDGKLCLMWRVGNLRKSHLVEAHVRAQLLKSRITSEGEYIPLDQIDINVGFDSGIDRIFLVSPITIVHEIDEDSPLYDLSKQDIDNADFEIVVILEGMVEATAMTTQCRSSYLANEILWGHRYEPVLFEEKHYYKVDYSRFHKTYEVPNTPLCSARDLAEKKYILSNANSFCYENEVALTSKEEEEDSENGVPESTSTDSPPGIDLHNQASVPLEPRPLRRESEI
HEK293 Tl ctr = thallium flux in non-induced HEK293 cells, confirmation, counter-screen for KCNK9 inhibitor project, cell-based, second counter screen, non-induced KCNK9-HEK293; inhibition, % at 10 µM; shares compounds with KCNK9 inh; FluxOR thallium flux; 4,900 tested, 40% active;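 active = thallium signal drop beyond 5 SD of the untreated control mean, on both duplicate plates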;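 note: plate controls were buffer only IC0 wells for no effect and SID17386958 at its maximal inhibitory level for full effect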
* hit, by the source's call; i = inactive; x = no result shown.

SMILES	KCNQ1 inh	KCNK9 inh	KCNQ1 act	Cl transport mod	hERG protect	KCNK3 inh	KCNK9 block conf	Kir2-1 spec	HEK293 Tl ctr
Cc1ccccc1CC1(CO)CCCN(C(=O)c2cc(Cl)ccc2F)C1 (stereo not drawn)	i	i	i	-1.2	-13	i	x	x	x
COc1cccc(CN(C)C(=O)c2ccc(Oc3ccccc3)cc2)c1OC	i	i	i	x	-10	i	i	i	i
CCCCOc1ccccc1NC(=O)c1scc2c1OCCO2	i	-12*	i	-0.16	-20	i	48%*	i	36%*
COC(=O)c1c(C(=O)OC)c(C)n(Cc2cccnc2)c1C	i	i	i	-0.9	-10	i	x	x	x
CSc1ccccc1OCc1cc(C(=O)N2CCc3c(Cl)cccc3C2)no1	i	i	i	x	-12	i	i	i	i
COc1cccc(-c2nc(CS(=O)(=O)CC(=O)NCC(C)c3ccccc3)c(C)o2)c1 (stereo not drawn)	i	i	i	x	-12	i	i	i	i
Nc1c(N(CCCO)C(=O)C2CCCCC2)c(=O)[nH]c(=O)n1Cc1ccccc1	x	x	x	x	x	i	x	x	x
CCOC(=O)C1CCCN(C(=O)c2ccc(Cl)c(S(=O)(=O)N3CCCCCC3)c2)C1 (stereo not drawn)	i	i	i	0.069	-12	i	i	i	i
COc1ccc(Cl)cc1NC(=O)C(C)N(C)Cc1cccc(Cl)c1Cl (stereo not drawn)	i	-13*	i	1.3	-8	i	76%*	i	52%*
Cc1cc(C)nc(SCC(=O)NNS(=O)(=O)c2ccc(C#N)cc2)n1	x	x	x	x	x	i	x	x	x
CC/C(=N\NC(=S)Nc1ccc(OC)cc1)c1ccc(OC(F)F)cc1	i	i	i	8.7*	0	i	i	i	i
COc1cccc(NC(=O)CN(C)C(=O)CNC(=O)c2ccc3ccccc3c2)c1	i	i	i	x	-9	i	x	x	x
O=C(O)C(C/C(=N/O)c1ccc(Br)cc1)P(=O)(c1ccccc1)c1ccccc1 (stereo not drawn)	i	i	i	1.2	-8	i	x	x	x
COc1cccc(/C=C2\SC(=S)N(C(Cc3ccccc3)C(=O)O)C2=O)c1 (stereo not drawn)	i	i	i	-2.1	-11	i	i	i	i
Cc1ccc(C)c(OCC(=O)N(Cc2nnc(-c3ccccc3Cl)o2)C2CC2)c1	i	i	i	x	-17	i	i	i	i
Cc1ccc(Cl)cc1N1CCN(CC(O)COCc2ccco2)CC1 (stereo not drawn)	i	i	i	-0.12	-11	i	i	i	i
Fc1ccc(/C=N/NC2=Nc3cccc4cccc2c34)cc1	i	i	i	-0.3	-2	i	x	x	x
CCOc1ccc(C(=O)NCC(=O)Nc2ncccc2C)cc1OCC	i	i	i	x	-6	i	51%*	i	i
Cc1ccc(CSCC(=O)N/N=C/c2cccc(OC3CSC3)c2)cc1	i	i	i	1.2	-9	i	i	i	i
C=Cc1ccc(Cn2nc(-c3ccc(C)cc3)ccc2=O)cc1	i	i	i	x	-5	i	i	i	i
CCCCN(C(=O)c1cc(S(=O)(=O)N2CCCCCC2)ccc1OC)c1c(N)n(CCC)c(=O)[nH]c1=O	i	i	i	x	-7	i	x	x	x
O=C(Oc1ccc2c3c(c(=O)oc2c1)CCC3)c1ccccc1[N+](=O)[O-]	i	i	i	0.29	-11	x	x	x	x
O=C(c1ccccc1)c1ccc2nc(N3CCN(C(=O)c4ccco4)CC3)c3nncn3c2c1	i	i	i	-1.4	-5	i	x	x	x
O=C1c2ccccc2C2=Nc3ccccc3SC(c3cccc(F)c3)C12 (stereo not drawn)	i	-15*	i	-0.69	-4	i	56%*	i	56%*
COc1cc(OCc2ccccc2)c(C(=O)/C=C/c2ccc3c(c2)OCO3)c(OC)c1OC	i	-8.9*	i	x	-6	i	i	i	35%*
SMILES	KCNQ1 inh	KCNK9 inh	KCNQ1 act	Cl transport mod	hERG protect	KCNK3 inh	KCNK9 block conf	Kir2-1 spec	HEK293 Tl ctr
O=C(NC(=S)NCCCN1CCOCC1)c1ccco1	i	i	i	0.29	-15	i	x	x	x
Cn1cccc1/C=N/N1CCN(Cc2cccc3ccccc23)CC1	i	i	i	-0.49	-7	i	i	i	i
COc1cc(OC)c(C2=NOC(C(=O)N3CCN(C(=O)c4ccco4)CC3)C2)cc1Cl (stereo not drawn)	i	i	i	-0.61	-17	i	x	x	x
Cc1c(Cl)cccc1NC(=O)COC(=O)c1c2c(nc3ccccc13)CCN(Cc1ccccc1)C2	i	-12*	i	0.94	-9	i	60%*	i	32%*
Cc1ccc(S(=O)(=O)N2CCN(C(=O)COC(=O)c3ccc(Br)o3)CC2)c(C)c1	i	i	i	x	-13	i	x	x	x
COc1ccc(Cn2nc(-c3ccccc3)c(N3CCCCC3)cc2=O)cc1	7*	-17*	i	-0.17	-15	i	i	i	28%*
O=C1c2ccccc2C(=O)N1Cc1nc(-c2ccccc2)no1	i	i	i	x	-8	i	i	i	i
Cn1nc(C(F)(F)F)c(/C=N/OC(=O)c2ccccc2Cl)c1SCc1ccccc1Cl	i	-10*	i	0.53	-14	i	44%*	i	36%*
O=C(Cc1ccc([N+](=O)[O-])cc1)Nc1nccs1	i	-20*	i	0.81	1	i	i	i	i
CCOC(=O)c1cccc(NC(=O)CSc2nc3cccnc3n2C)c1	x	x	x	x	x	i	x	x	x

Bioassay records (PubChem BioAssay)
